Converted amounts (≈) assume the structure as drawn.
How the values were obtained:
[1] = Solubility of the compound at pH 7.4 after 18 hrs by UV spectrometry; format: physicochemical; conditions: buffer, pH 7.4
Procedure, shortened: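 10 mM DMSO stocks diluted 100-fold in system solution buffer pH 7.4 and held 18 h at room temperature. Filtered, diluted 1:1 with isopropanol and measured by UV (230–500 nm). Compared against a 600-fold diluted reference in buffer/isopropanol. Triplicates.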

[2] = Half life in mouse liver microsomes; format: ADME, Microsome
Procedure, shortened: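 Mouse liver microsomes at 0.6381 mg/mL protein in 0.1 M potassium phosphate pH 7.4 with EDTA. Reaction started with NADPH regenerating system at 37°C; six time points including 0, triplicate wells. Quenched in cold acetonitrile with warfarin internal standard, analysed by LC–MS. Half-life from a first-order least-squares fit.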

[3] = Half life in human liver microsomes; format: ADME, Microsome
[4] = Apparent permeability of the compound from apical to basal side of human Caco2 cells at 50 umol/L after 2 hrs by UPLC/MS analysis; format: ADME, cell-based; conditions: Caco-2
Procedure, shortened: (§1)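 Caco-2 monolayers grown 7 days on Transwell inserts, washed with HBSS/HEPES pH 7.4. Compound at 50 µmol/L added apically or basolaterally, then 2 h at 37°C. Receiver side sampled and quantified by UPLC/MS. Papp = (dQ/dt)/(A×C0), triplicates.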

[5] = Apparent permeability of the compound from basal to apical side of human Caco2 cells at 50 umol/L after 2 hrs by UPLC/MS analysis; format: ADME, cell-based; conditions: Caco-2; procedure, shortened: as §1
[6] = Plasma protein binding in mouse at 10 uM after 4 hrs by LC/MS analysis; format: ADME, cell-free; conditions: read-out: PPB (converted)
Procedure, shortened: (§2)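 Compound at 10 µM (0.1% DMSO) in mouse or human plasma. Rapid equilibrium dialysis (MWCO 8K) against DPBS pH 7.4, 4 h at 37°C with orbital shaking. Both chambers matrix-matched, precipitated with acetonitrile containing warfarin internal standard, quantified by LC–MS. %Free = buffer/plasma × 100; %Bound = 100 − %Free.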

[7] = Plasma protein binding in human at 10 uM after 4 hrs by LC/MS analysis; format: ADME, cell-free; conditions: read-out: PPB (converted); procedure, shortened: as §2
Staphylococcus aureus = assay: Antibacterial activity against Staphylococcus aureus ATCC 29213 after overnight incubation by microbroth dilution technique; format: functional
Procedure, shortened: (§3)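 Two-fold serial broth dilutions per CLSI; inoculum about 10^5 CFU/mL; top final drug concentration 200 µg/mL; incubated aerobically overnight at 37°C. MIC read visually as the lowest concentration with no visible growth.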

Streptococcus pyogenes = assay: Antibacterial activity against Streptococcus pyogenes ATCC 700294 after overnight incubation by microbroth dilution technique; format: functional; procedure, shortened: as §3
Bacillus anthracis = assay: Antibacterial activity against Bacillus anthracis Sterne 34F2 after overnight incubation by microbroth dilution technique; format: functional
Procedure, shortened: (§4)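 Non-mycobacterial strains: two-fold serial dilutions in broth by CLSI microbroth dilution. Inoculum about 10^5 cfu/mL; top final drug concentration 200 µg/mL. Aerobic incubation at 37°C overnight. MIC read visually as the lowest concentration with no visible growth.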

Escherichia coli = assay: Antibacterial activity against Escherichia coli K12 after overnight incubation by microbroth dilution technique; format: functional; conditions: K-12; procedure, shortened: as §4
[8] = Cmax in Sprague-Dawley rat at 10 mg/kg, iv; format: ADME, organism-based; set-up: dose 10 mg/kg, route intravenous; conditions: in vivo
Procedure, shortened: (§5)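 Rats, n=5, given 10 mg/kg IV via femoral vein catheter. Vehicle was 2% ethanol/saline or 30% DMSO/30% propylene glycol/20% PEG 3000/20% saline, depending on compound. Plasma sampled 0–48 h and urine collected in intervals to 48 h; both assayed by LC-MS/MS after acetonitrile precipitation. Non-compartmental analysis: CL = dose/AUC0-∞; fe = cumulative unchanged urinary amount/dose.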

[9] = AUC (0 to infinity) in Sprague-Dawley rat at 10 mg/kg, iv; format: ADME, organism-based; set-up: time infinity, dose 10 mg/kg, route intravenous; conditions: plasma; procedure, shortened: as §5
[10] = Half life in Sprague-Dawley rat at 10 mg/kg, iv; format: ADME, organism-based; set-up: dose 10 mg/kg, route intravenous; conditions: in vivo; procedure, shortened: as §5
[11] = Clearance in Sprague-Dawley rat at 10 mg/kg, iv; format: ADME, organism-based; set-up: dose 10 mg/kg, route intravenous; conditions: in vivo; procedure, shortened: as §5
[12] = Volume of distribution in Sprague-Dawley rat at 10 mg/kg, iv; format: ADME, organism-based; set-up: dose 10 mg/kg, route intravenous; conditions: in vivo; procedure, shortened: as §5
[13] = Drug excretion in Sprague-Dawley rat urine at 10 mg/kg, iv; format: ADME, organism-based; set-up: dose 10 mg/kg, route intravenous; conditions: read-out: Drug excretion; procedure, shortened: as §5
Rattus norvegicus [14] = assay: Oral bioavailability in Sprague-Dawley rat at 100 mg/kg; format: ADME, organism-based; conditions: in vivo
Procedure, shortened: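 Fasted rats, n=5, dosed 100 mg/kg by oral gavage. Vehicle was 2% methanol, 60:40 PEG 3000/water or 10% vitamin E TPGS, depending on compound. Plasma sampled to 48 h and assayed by LC-MS/MS. F = (AUCoral×DoseIV)/(AUCIV×Doseoral), referenced to 10 mg/kg IV.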

Vero = assay: Cytotoxicity against african green monkey Vero cells after 72 hrs by MTT assay; format: cell-based; conditions: Chlorocebus sabaeus
Procedure, shortened: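 Vero cells in DMEM with 10% FBS, seeded at ~10% confluency and left to adhere overnight. Two-fold serial dilutions applied for 72 h at 37°C, 5% CO2. MTT read-out at 570 nm after overnight solubilization.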

Rattus norvegicus [15] = assay: Toxicity in Sprague-Dawley rat assessed as seizures at 10 mg/kg, iv; format: organism-based; set-up: dose 10 mg/kg, route intravenous; conditions: in vivo
Procedure, shortened: (§6)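 Observed during rat IV pharmacokinetic study (n=5). Single 10 mg/kg dose via femoral vein catheter, flushed with heparinized locking solution. Vehicle was 2% ethanol/saline or 30% DMSO/30% propylene glycol/20% PEG 3000/20% saline. Animals followed with serial blood sampling to 48 h.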

Rattus norvegicus [16] = assay: Toxicity in Sprague-Dawley rat assessed as mortality at 10 mg/kg, iv; format: organism-based; set-up: dose 10 mg/kg, route intravenous; conditions: in vivo; procedure, shortened: as §6
Rattus norvegicus [17] = assay: Toxicity in Sprague-Dawley rat assessed as mortality at 100 mg/kg, po; format: organism-based; set-up: dose 100 mg/kg, route oral; conditions: in vivo
Procedure, shortened: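 Observed during rat oral pharmacokinetic study (n=5). Overnight-fasted animals, water ad libitum, received 100 mg/kg by oral gavage. Vehicle was compound-dependent: 2% methanol (sonicated), 60:40 PEG 3000/water, or 10% vitamin E TPGS. Animals followed with sampling to 48 h.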

Streptococcus pneumoniae = assay: Antibacterial activity against Streptococcus pneumoniae DAW27 after overnight incubation by microbroth dilution technique; format: functional; procedure, shortened: as §3
Enterococcus faecalis = assay: Antibacterial activity against Enterococcus faecalis ATCC 3186 after overnight incubation by microbroth dilution technique; format: functional; procedure, shortened: as §3
Bacillus subtilis = assay: Antibacterial activity against Bacillus subtilis ATCC 23857 after overnight incubation by microbroth dilution technique; format: functional; procedure, shortened: as §4

Compound | solubility at 18 h [1] | half-life [2] | half-life [3] | Papp A→B at 2 h, 50 µM [4] | Papp B→A at 2 h, 50 µM [5] | fraction unbound at 4 h, 10 µM [6] | fraction unbound at 4 h, 10 µM [7] | MIC (Staphylococcus aureus) | MIC (Streptococcus pyogenes) | MIC (Bacillus anthracis) | MIC (Escherichia coli) | Cmax [8] | AUC(0-inf) [9] | half-life [10] | clearance [11] | Vd [12] | dose excreted [13] | MIC (Streptococcus pneumoniae) | MIC (Enterococcus faecalis) | MIC (Bacillus subtilis) | further results
O=[N+]([O-])c1ccc(C2=NOC(c3ccc(N4CCOCC4)nc3)C2)o1 (stereo not drawn) | 14.1 µg/mL (≈ 40.9 µM) | 73.8 min | 202 min | 6.47 ×10⁻⁶ cm/s | 14.2 ×10⁻⁶ cm/s | 0.047 | 0.033 | 12.5 µg/mL (≈ 36.3 µM) | 25 µg/mL (≈ 72.6 µM) | 25 µg/mL (≈ 72.6 µM) | > 200 µg/mL | 2730 ng/mL | 3360 ng·h/mL | 43.2 min | 50.3 mL/min/kg | 2.86 L/kg | 0.02% | – | – | – | F (Rattus norvegicus [14]): 47.9%; IC50 (Vero): 3.2 µg/mL (≈ 9.29 µM); Activity (Rattus norvegicus [15]): Non-toxic; Activity (Rattus norvegicus [16]): Non-toxic; Activity (Rattus norvegicus [17]): Non-toxic
O=[N+]([O-])c1ccc(C2=NOC(c3ccc(N4CCOCC4)cc3)C2)o1 (stereo not drawn) | – | – | – | 17.2 ×10⁻⁶ cm/s | – | 0.036 | 0.038 | 6.25 µg/mL (≈ 18.2 µM) | 25 µg/mL (≈ 72.8 µM) | 12.5 µg/mL (≈ 36.4 µM) | > 200 µg/mL | 830 ng/mL | 1630 ng·h/mL | 143 min | 108 mL/min/kg | 35 L/kg | 0% | 50 µg/mL (≈ 146 µM) | > 200 µg/mL | 12.5 µg/mL (≈ 36.4 µM) | F (Rattus norvegicus [14]): 100%; IC50 (Vero): 2.9 µg/mL (≈ 8.45 µM); Activity (Rattus norvegicus [15]): Non-toxic; Activity (Rattus norvegicus [16]): Non-toxic; Activity (Rattus norvegicus [17]): Non-toxic
O=[N+]([O-])c1ccc(C2=NOC(c3ccc(N4CCOCC4)c(F)c3)C2)o1 (stereo not drawn) | 3.2 µg/mL (≈ 8.86 µM) | – | – | – | – | 0.061 | 0.066 | 25 µg/mL (≈ 69.2 µM) | 200 µg/mL (≈ 554 µM) | 12.5 µg/mL (≈ 34.6 µM) | > 200 µg/mL | – | – | – | – | – | – | 200 µg/mL (≈ 554 µM) | 200 µg/mL (≈ 554 µM) | 200 µg/mL (≈ 554 µM) | –
O=[N+]([O-])c1ccc(C2=NOC(c3ccc(N4CCSCC4)cc3)C2)o1 (stereo not drawn) | 1.9 µg/mL (≈ 5.29 µM) | 2.4 min | 12.6 min | 9.62 ×10⁻⁶ cm/s | 11.4 ×10⁻⁶ cm/s | 0.013 | 0.015 | – | > 200 µg/mL | – | > 200 µg/mL | – | – | – | – | – | – | – | 100 µg/mL (≈ 278 µM) | – | –
O=[N+]([O-])c1ccc(C2=NOC(c3ccc(N4CC[S+]([O-])CC4)cc3)C2)o1 (stereo not drawn) | 28.9 µg/mL (≈ 77 µM) | 52.2 min | 272 min | 24.2 ×10⁻⁶ cm/s | 27.2 ×10⁻⁶ cm/s | 0.178 | 0.223 | 6.25 µg/mL (≈ 16.6 µM) | 50 µg/mL (≈ 133 µM) | 12.5 µg/mL (≈ 33.3 µM) | 100 µg/mL (≈ 266 µM) | – | – | – | – | – | – | 50 µg/mL (≈ 133 µM) | 100 µg/mL (≈ 266 µM) | 6.25 µg/mL (≈ 16.6 µM) | –
CN1CCN(c2ccc(C3CC(c4ccc([N+](=O)[O-])o4)=NO3)cc2)C(=O)C1 (stereo not drawn) | 28.8 µg/mL (≈ 77.8 µM) | – | – | – | – | 0.239 | 0.426 | 6.25 µg/mL (≈ 16.9 µM) | 50 µg/mL (≈ 135 µM) | 12.5 µg/mL (≈ 33.8 µM) | 50 µg/mL (≈ 135 µM) | 1190 ng/mL | 960 ng·h/mL | 36.6 min | 194 mL/min/kg | 3.1 L/kg | 0.68% | 50 µg/mL (≈ 135 µM) | 100 µg/mL (≈ 270 µM) | 6.25 µg/mL (≈ 16.9 µM) | F (Rattus norvegicus [14]): 58.3%; IC50 (Vero): 20.3 µg/mL (≈ 54.8 µM); Activity (Rattus norvegicus [15]): Toxic; Activity (Rattus norvegicus [16]): Toxic; Activity (Rattus norvegicus [17]): Non-toxic

Reference: ChEMBL document CHEMBL2146426, “Antitubercular nitrofuran isoxazolines with improved pharmacokinetic properties” (Bioorg Med Chem, 2012)
